Here are results for 21 compounds from ChEMBL document CHEMBL4251640, “Antimalarial naphthoquinones. Synthesis via click chemistry, in vitro activity, docking to PfDHODH and SAR of lapachol-based compounds” (Eur J Med Chem, 2018).

Structures are written as SMILES. Bounds are passed on as bounds.

Data set [1] concerns Plasmodium falciparum. Kind of data set: Antimalarial activity against chloroquine-resistant/mefloquine-sensitive Plasmodium falciparum W2 ring stage forms infected in human erythrocytes assessed as reduction in parasite growth after 48 hrs by parasite LDH release assay. The conditions noted are these: W2, 48 h. The class given is functional, organism-based. In outline:
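Sorbitol-synchronized ring-stage parasites in human erythrocytes (culture kept at 37 °C, candle jar, RPMI with hypoxanthine, HEPES, 10% human plasma) plated at 2% parasitemia, 1% hematocrit with drugs diluted from DMSO stock. Incubated 48 h, frozen -20 °C 24 h, thawed. Lysate given Malstat plus NBT/PES for 1 h at 37 °C in the dark, A570 read. Triplicates. IC50 from sigmoidal dose-response fit versus drug-free controls.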

A short description of data set [2]: Cytotoxicity against human HepG2 cells assessed as reduction in cell viability after 24 hrs by MTT assay. The format is cell-based. In outline:
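HepG2 hepatoma cells kept at 37 °C, 5% CO2 in RPMI 1640 with 5% FBS, penicillin and streptomycin; trypsinized and plated in 96-well plates. Samples diluted in medium at 0.02% DMSO final, four serial concentrations; 24 h at 37 °C, then MTT (5 mg/ml in PBS) 90 min, formazan dissolved in DMSO, absorbance 570 nm. Duplicate; CC50 = concentration killing 50% of cells.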
(In general: Tetrazolium dyes change colour on reduction, which living cells bring about.)

Data set [3] is described as follows: Selectivity index, CC50 for human HepG2 cells to IC50 for chloroquine-resistant/mefloquine-sensitive Plasmodium falciparum W2 ring stage forms. The class given is toxicity. The note with it: read-out: Ratio CC50/IC50. In outline: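 HepG2 cytotoxicity: cells in RPMI 1640 with 5% FBS, trypsinized and plated. Compounds at 0.02% DMSO final, four serial-dilution concentrations, 24 h at 37 °C. MTT added for 90 min, formazan dissolved in DMSO, read at 570 nm. Duplicates. CC50 taken as the concentration killing 50% of cells. SI = CC50/IC50 against W2, with IC50 from the 48 h pLDH assay.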

One may read the IC50 as the concentration needed to halve the response being measured. As usually defined, the CC50 is the concentration at which the toxic effect on the cells reaches its halfway point. Regarding `CC(C)=CCC1=C(OCc2cn(-c3ccc(S(N)(=O)=O)cc3)nn2)C(=O)c2ccccc2C1=O`, the IC50 in data set [1] was greater than 105 µM. In addition, the CC50 at 24 h in data set [2] was 483 µM. For the same compound, the selectivity ratio in data set [3] is less than 4.6.
The like results for `O=C1C(O)=C([C@H]2CC[C@H](c3ccc(Cl)cc3)CC2)C(=O)c2ccccc21` [ATOVAQUONE] were, in that order, 0.00122 µM, greater than 40 µM and greater than 328.
The like results for `CC(C)=CCC1=C(OCc2cn(-c3ccnc4cc(Cl)ccc34)nn2)C(=O)c2ccccc2C1=O` were, in that order, 15.1 µM, 1940 µM and 129.
The like results for `COc1ccc(-n2cc(COC3=C(CC=C(C)C)C(=O)c4ccccc4C3=O)nn2)cc1` were, in that order, 14.2 µM, 200 µM and 14.1.
Regarding `CC(C)=CCC1=C(OCc2cn(-c3ccc(Cl)cc3)nn2)C(=O)c2ccccc2C1=O`, the IC50 in data set [1] came to 9.8 µM. Also, the CC50 at 24 h in data set [2] worked out at 1150 µM. The selectivity ratio in data set [3] worked out at 118.
Consider `CC(C)=CCC1=C(OCc2cn(Cc3ccccc3)nn2)C(=O)c2ccccc2C1=O`, for which the concentration for half-maximal inhibition (IC50) in data set [1] is 7.8 µM. Besides, in data set [2], the CC50 at 24 h was determined as 414 µM. Moreover, the selectivity ratio in data set [3] amounted to 53.
The like results for `CC(C)=CCC1=C(OCc2cn(C3C[C@@H](CO)O[C@H]3n3cc(C)c(=O)[nH]c3=O)nn2)C(=O)c2ccccc2C1=O` (stereo partly specified) were, in that order, 13.6 µM, 60.7 µM and 4.5.
On the same counts, the results for `CC(C)=CCC1=C(OCc2cn(-c3cccc(F)c3)nn2)C(=O)c2ccccc2C1=O` are 8.4 µM, 265 µM and 31.5.
On the same counts, the results for `CC(C)=CCC1=C(O)C(=O)c2ccccc2C1=O` [LAPACHOL] are 124 µM, greater than 4130 µM and greater than 33.4.
Turning to `CC(C)=CCC1=C(OCc2cn(C3CCNCC3)nn2)C(=O)c2ccccc2C1=O`, the IC50 in data set [1] is 4.6 µM. Moreover, the CC50 at 24 h in data set [2] worked out at 570 µM. Further, the selectivity ratio in data set [3] stood at 124.
On the same counts, the results for `COc1ccc(-n2cc(COC3=C(CC=C(C)C)C(=O)c4ccccc4C3=O)nn2)c([N+](=O)[O-])c1` are 8.2 µM, 532 µM and 64.8.
As to `CC(C)=CCC1=C(OCc2cn(C3CCN(C(=O)OC(C)(C)C)CC3)nn2)C(=O)c2ccccc2C1=O`, the IC50 in data set [1] was 4 µM. In addition, the CC50 at 24 h in data set [2] worked out at 136 µM. Besides, the selectivity ratio in data set [3] was determined as 34.
On the same counts, the results for `CC(C)=CCC1=C(OCc2cn(-c3ccccc3)nn2)C(=O)c2ccccc2C1=O` are 19.1 µM, 100 µM and 5.2.
On the same counts, the results for `COc1cc([N+](=O)[O-])ccc1-n1cc(COC2=C(CC=C(C)C)C(=O)c3ccccc3C2=O)nn1` are 4.1 µM, 701 µM and 171.
Regarding `CC(C)=CCC1=C(OCc2cn(Cc3ccccn3)nn2)C(=O)c2ccccc2C1=O`, the IC50 in data set [1] amounted to 8.7 µM. For the same compound, in data set [2], the CC50 at 24 h was 658 µM. Besides, the selectivity ratio in data set [3] stood at 75.6.
For the compound `CC(C)=CCC1=C(OCc2cn(-c3ccccc3C)nn2)C(=O)c2ccccc2C1=O`, the IC50 in data set [1] was 18.8 to 19.4 µM. Besides, the CC50 at 24 h in data set [2] is 256 µM. Further, in data set [3], the selectivity ratio worked out at 13.6.
For `C#CCOC1=C(CC=C(C)C)C(=O)c2ccccc2C1=O`, in data set [1], the IC50 came out at 8.2 µM. The CC50 at 24 h in data set [2] was 924 µM. Moreover, in data set [3], the selectivity ratio was 113.
For `CCN(CC)CCCC(C)Nc1ccnc2cc(Cl)ccc12` (stereo unspecified) [CHLOROQUINE], in data set [2], the CC50 at 24 h was 393 µM.
On to `CC(C)=CCC1=C(OCc2cn(-c3ccc(C#N)cc3)nn2)C(=O)c2ccccc2C1=O`, for which, in data set [1], the IC50 worked out at 8.4 µM. The CC50 at 24 h in data set [2] was determined as 707 µM. Also, the selectivity ratio in data set [3] is 84.2.
On the same counts, the results for `CC(C)=CCC1=C(OCc2cn(-c3ccc([N+](=O)[O-])cc3)nn2)C(=O)c2ccccc2C1=O` are 11.7 µM, 540 µM and 46.1.
The like results for `CC(C)=CCC1=C(OCc2cn(-c3cccnc3)nn2)C(=O)c2ccccc2C1=O` were, in that order, 5.2 µM, 1030 µM and 198.
